Results reported in PubChem BioAssay AID2648 (Johns Hopkins Ion Channel Center, 2010).
In all, about 310,000 compounds went through this assay and about 1,100 (0.35%) were called active. The sample holds actives, similar compounds and a random draw of the others, so the mix is not that of the screen.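 The calls were made as follows: active = fluorescence ratio B-score, a plate-corrected score, at least three library SD, with initial intensity B-score within 5 SD; inactive = the rest.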

The compounds below were run against Potassium voltage-gated channel subfamily KQT member 1 (Homo sapiens) (UniProt P51787) (assay: potentiators or activators of KCNQ1 channel, primary screen, cell-based, thallium flux, high-throughput (AID 2648)). Conditions: CHO-K1 KCNQ1, thallium flux FluxOR fluorescence, at 10 µM; hits give high values.
Sequence of Potassium voltage-gated channel subfamily KQT member 1 (Homo sapiens) (P51787 whole entry, looked up): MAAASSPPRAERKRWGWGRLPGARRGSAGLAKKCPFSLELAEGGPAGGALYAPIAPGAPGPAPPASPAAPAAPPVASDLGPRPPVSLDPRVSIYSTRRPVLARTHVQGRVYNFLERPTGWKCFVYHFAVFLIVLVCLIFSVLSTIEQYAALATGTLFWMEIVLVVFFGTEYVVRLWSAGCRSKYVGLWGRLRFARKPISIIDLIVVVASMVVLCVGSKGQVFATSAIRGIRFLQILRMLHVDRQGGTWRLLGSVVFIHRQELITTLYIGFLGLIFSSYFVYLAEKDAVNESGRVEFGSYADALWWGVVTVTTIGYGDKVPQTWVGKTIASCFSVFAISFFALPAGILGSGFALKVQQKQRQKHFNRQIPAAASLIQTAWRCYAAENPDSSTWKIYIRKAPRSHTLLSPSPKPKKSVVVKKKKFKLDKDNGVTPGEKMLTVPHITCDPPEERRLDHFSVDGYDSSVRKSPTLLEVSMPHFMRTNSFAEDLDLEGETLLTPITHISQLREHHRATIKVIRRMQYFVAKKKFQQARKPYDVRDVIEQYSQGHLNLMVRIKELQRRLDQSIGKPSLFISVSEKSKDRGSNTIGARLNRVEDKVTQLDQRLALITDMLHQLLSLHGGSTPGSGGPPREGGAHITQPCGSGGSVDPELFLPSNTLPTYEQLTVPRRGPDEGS
Procedure, shortened: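 Schedule – 37 °C overnight plating, 90-min dark dye load, 20-min compound pretreatment · System – stable KCNQ1 CHO-K1 line · Probe or stimulus – thallium- and potassium-containing depolarizing buffer · Measured by – kinetic FluxOR fluorescence, 10 s baseline plus 110 s post-stimulus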
For `COc1cc(C(=O)NCC(=O)NCCSc2ccc(Br)cc2)cc(OC)c1OC`, the B-score was “inactive”.
`COc1ccc(/C=C2/S/C(=N/N=C3\CC4CCC3(C)C4(C)C)NC2=O)cc1` (configuration not stated) was tested, and the B-score was 23 (active).
With `CC(CC(=O)Nc1ccccc1)n1ccnc1` (configuration not stated) the B-score was “inactive”.
`Cn1nnnc1-c1cc(Cl)cc(Cl)c1` was tested, and the B-score was “inactive”.
In the case of `O=C(Nc1ccc(F)c([N+](=O)[O-])c1)C1CCCO1` (configuration not stated), the B-score is reported as “inactive”.
With `NC(=O)Cc1ccc2c(c1)[nH]c1ccccc12` the B-score was “inactive”.
In the case of `CC(=O)N(CCCN(C)C)c1nc2ccc(C)cc2s1`, the B-score is reported as “inactive”.
In the case of `Cc1cccc(C(=O)Nc2ccc(C(=O)/C=C/c3cccs3)cc2)c1`, the B-score is reported as “inactive”.
`CCN(CC)N=Nc1cccc(NC(C)=O)c1` was tested, and the B-score was “inactive”.
In the case of `O=C1c2ccccc2NC(c2ccc(-c3cccc(Cl)c3)o2)N1O` (configuration not stated), the B-score is reported as 10 (active).
For `C/C(=N/NC(=S)Nc1ccccc1)c1ccc2c(c1)OCO2`, the B-score was “inactive”.
For `COCC(=O)N1CCc2ccc(NC(=O)c3ccccc3Cl)cc2C1`, the B-score was “inactive”.
In the case of `O=C(c1ccc(F)cc1)c1cn(Cc2ccc(F)cc2)c2cc3c(cc2c1=O)OCCO3`, the B-score is reported as “inactive”.
With `Cc1cccc(OCC(=O)NC(=S)Nc2ccccc2N2CCOCC2)c1` the B-score was “inactive”.
For `CCOC(=O)c1c(NC(=S)NC)sc2c1CCCC2`, the B-score was 77 (active).
`CN(C(=O)c1c(Cl)cnn1C)C12CC3CC(CC(C3)C1)C2` was tested, and the B-score was “inactive”.
In the case of `CC(Oc1cccc(Cl)c1)C(=O)Nc1ccc(S(=O)(=O)Nc2ncccn2)cc1` (configuration not stated), the B-score is reported as “inactive”.
`Cc1[nH][nH]c(=O)c1C(c1ccc(-c2ccc(Cl)cc2)o1)c1c(C)[nH][nH]c1=O` was tested, and the B-score was 25 (active).
In the case of `Cc1nnc(Nc2ccccc2F)s1`, the B-score is reported as “inactive”.
`NC(=O)c1c(Nc2nc3c(F)cccc3s2)sc2c1CCCC2` was tested, and the B-score was “inactive”.
For `CCc1ccc(NC(=O)COC(=O)c2cccs2)cc1`, the B-score was “inactive”.
With `O=C(O)C1CCCN1S(=O)(=O)c1ccc(Br)cc1` (configuration not stated) the B-score was “inactive”.
`CCOc1ccc(N=C2NC(=O)S/C2=C\c2ccc(O)cc2)cc1` was tested, and the B-score was “inactive”.
For `S=c1ccc2ccccc2[nH]1`, the B-score was “inactive”.
For `Oc1ccc(N=Nc2nccs2)c(O)c1`, the B-score was “inactive”.
With `CC1CCN(S(=O)(=O)c2ccc3c(ccn3CC(=O)O)c2)CC1` the B-score was “inactive”.
In the case of `CN(C)CCCn1c(=O)n(Cc2ccccc2)c(=O)c2c3c(sc21)CCCCC3`, the B-score is reported as “inactive”.
`CCCCn1c(=S)[nH]c2ccccc2c1=O` was tested, and the B-score was 18 (active).
For `CCN(CC)CCn1c(=S)[nH]c2ncccc2c1=O`, the B-score was “inactive”.
For `C=CCn1c(Cn2nnc3ccccc32)nnc1SCC(=O)N/N=C/c1cc(Br)cc(OC)c1O`, the B-score was “inactive”.
For `S=c1[nH]c2ccccc2c2ccccc12`, the B-score was 7 (active).
`Cc1cc2occ(CC(=O)NNC(=O)c3ccccc3F)c2cc1C` was tested, and the B-score was “inactive”.
With `COc1ccc(C(=O)NNC(=S)NC(=O)c2ccccc2[N+](=O)[O-])cc1` the B-score was “inactive”.
With `O=C(Oc1ccc(Br)cc1)c1cccnc1` the B-score was “inactive”.
For `O=C(Nc1cccc(Cl)c1)Nc1nnc(-c2ccccc2)o1`, the B-score was “inactive”.
With `Cc1ccc(C(=O)NNC(=O)C(C)Oc2ccc3ccccc3c2)o1` (configuration not stated) the B-score was “inactive”.
For `COc1cccc2sc(N(CCCN(C)C)C(=O)C(c3ccccc3)c3ccccc3)nc12`, the B-score was “inactive”.
With `Cc1nn(C)c(C(=O)NNC(=S)NC2CCCCC2)c1Cl` the B-score was “inactive”.
For `CC1CCN(c2ccc(-c3ccc(NC(=O)c4ccco4)cc3)nn2)CC1`, the B-score was “inactive”.
In the case of `[O-][n+]1c2c(nn1-c1ccc(Cl)c(Cl)c1)-c1nonc1CC2`, the B-score is reported as “inactive”.
With `CCOC(=O)c1c(NC(=O)C2(C)Cc3ccccc3C(=O)O2)sc2c1CCCC2` (configuration not stated) the B-score was “inactive”.
With `Cc1cc(=O)oc2c(C)c(OCC(=O)NCCN3CCOCC3)ccc12` the B-score was “inactive”.
With `Cc1ccc(C(=O)CN2C(=O)NC3(CCc4ccccc43)C2=O)c(C)c1` (configuration not stated) the B-score was “inactive”.
In the case of `COC(=O)c1sc(NC(=S)NC(=O)c2ccc(C)cc2)nc1C`, the B-score is reported as 18 (active).
For `CCOC(=O)c1ccc(Nc2cc3ccccc3c(=O)[nH]2)cc1`, the B-score was “inactive”.
For `CCCCn1c(N)c(N(CCC(C)C)C(=O)CC2OC(=O)c3ccccc32)c(=O)[nH]c1=O` (configuration not stated), the B-score was “inactive”.
`Cc1cccn2cc(-c3cccc(S(=O)(=O)N4CCCCC4)c3)nc12` was tested, and the B-score was “inactive”.
With `Cc1ccc(O)c(NC(=S)NC(=O)COc2ccc(Br)cc2)c1` the B-score was 8 (active).
In the case of `COc1cc(NS(=O)(=O)c2ccc3ccccc3c2)c2ncccc2c1`, the B-score is reported as 14 (active).
`COc1cccc2cc(C(=O)NCc3ccc(C)cc3)c(=N)oc12` was tested, and the B-score was “inactive”.
For `Oc1c(Cl)cc(Cl)cc1/C=N/c1ncn[nH]1`, the B-score was 9 (active).
`COc1ccc(C(=O)n2nc(-c3ccc(C)cc3)nc2N)cc1OC` was tested, and the B-score was “inactive”.
For `Cc1cccc2sc(N(CCCN(C)C)C(=O)CCS(=O)(=O)c3ccccc3)nc12`, the B-score was 30 (active).
With `Nc1ccc(N=Nc2ccccc2Cl)c(N)n1` the B-score was “inactive”.
For `NNc1nc2c(Cl)cccc2s1`, the B-score was “inactive”.
`O=c1/c(=C/c2ccc(CNS(=O)(=O)c3ccccc3)o2)sc2n1CCN=2` was tested, and the B-score was “inactive”.
In the case of `COC(=O)c1sc(NC(=O)c2csc3c2CCCC3)nc1C`, the B-score is reported as “inactive”.
In the case of `Cc1ccc(-n2c(C)cc(/C=N\NC(=O)CC(=O)NC(C)C)c2C)cc1`, the B-score is reported as “inactive”.
With `O=C(Nc1ccc2ccccc2c1)/C(=C/c1cccc(Br)c1)NC(=O)c1ccco1` the B-score was “inactive”.
With `O=C(Oc1c(-c2ccco2)oc2ccccc2c1=O)c1cccnc1` the B-score was 15 (active).
For `COCCNC(=O)CCCN1C(=O)c2ccccc2Sc2ncccc21`, the B-score was “inactive”.
In the case of `CC(Oc1ccc2ccccc2c1)C(=O)NNC(=S)NC(=O)c1ccco1` (configuration not stated), the B-score is reported as 38 (active).
For `CC1=C/C(=N\OS(=O)(=O)c2ccccc2)C=CC1=O`, the B-score was 9 (active).
In the case of `COC(=O)c1sccc1NC(=O)COc1ccc(Cl)cc1`, the B-score is reported as “inactive”.
In the case of `O=c1c2ccccc2[nH]c(=S)n1CCN1CCC(=C(c2ccc(F)cc2)c2ccc(F)cc2)CC1`, the B-score is reported as “inactive”.
With `Fc1cc(F)c2nc(Nc3nc4c(F)cccc4s3)sc2c1` the B-score was 37 (active).
`COc1ccc(CC(=O)n2nc(-c3cccnc3)nc2N)cc1` was tested, and the B-score was “inactive”.
For `O=C(C1=C(O)C(=O)N(CCOCCO)C1c1ccccn1)c1cccs1` (configuration not stated), the B-score was “inactive”.
In the case of `Cc1ccc(O)c(NC(=O)COc2cc(C)ccc2C)c1`, the B-score is reported as “inactive”.
In the case of `COc1cccc2sc(Nc3nc(C)c(C(C)=O)s3)nc12`, the B-score is reported as “inactive”.
In the case of `CCOc1cc(C)c(S(=O)(=O)NCc2ccccn2)cc1C`, the B-score is reported as “inactive”.
In the case of `CCCCC(=O)Nc1ccc2c(c1)C(=O)NC2=O`, the B-score is reported as “inactive”.
